Measured values as given in ChEMBL document CHEMBL4616646, “Synthesis and Cytotoxicity Studies of Stilbene Long-Chain Fatty Acid Conjugates” (J Nat Prod, 2020).

Assays:
[1] = system: NCI-H460; assay: Cytotoxicity against human NCI-H460 cells after 68 hrs by MTT assay; format: functional, cell-based; details: NCI-H460, 68 h
Method in brief: (§1)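 Cells grown in DMEM with 10% FBS and 1% P/S at 37 °C under 5% CO₂, trypsinized and seeded at ~5 × 10⁴ cells per well. Test drugs added after attachment at 0.1 to 100 μM. After 68 h, MTT (4 mg/mL) added for 4 h, supernatant discarded, formazan dissolved in DMSO, absorbance read at 570 nm. IC50 taken as concentration giving ~50% survival; mean ± SD of three independent experiments.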

[2] = system: KB 3-1; assay: Cytotoxicity against human KB3-1 cells after 68 hrs by MTT assay; format: functional, cell-based; details: KB 3-1, 68 h; method in brief: as §1
[3] = system: MCF7; assay: Cytotoxicity against human MCF7 cells after 68 hrs by MTT assay; format: functional, cell-based; details: MCF7, 68 h; method in brief: as §1
[4] = system: HEK293; assay: Cytotoxicity against HEK293 cells after 68 hrs by MTT assay; format: cell-based; details: Homo sapiens, HEK293, 68 h; method in brief: as §1

Compound	IC50 [1] [nM]	IC50 [2] [nM]	IC50 [3] [nM]	IC50 [4] [nM]
CCCCC/C=C\C/C=C\CCCCCCCC(=O)Oc1cc(/C=C\c2cc(OC)c(OC)c(OC)c2)ccc1OC	20	20	> 10000	20
CC/C=C\C/C=C\C/C=C\CCCCCCCC(=O)Oc1cc(/C=C\c2cc(OC)c(OC)c(OC)c2)ccc1OC	10	30	> 10000	23
CCCCCCCCCCCCCCCCCC(=O)Oc1cc(/C=C\c2cc(OC)c(OC)c(OC)c2)ccc1OC	30	30	240	30
CCCCC/C=C\C/C=C\CCCCCCCC(=O)Oc1cc(/C=C/c2cc(OC)c(OC)c(OC)c2)ccc1OC	2400	4900	> 10000	2600
CCCCCCCC/C=C\CCCCCCCC(=O)Oc1cc(/C=C\c2cc(OC)c(OC)c(OC)c2)ccc1OC	310	30	> 10000	30
CCCCC/C=C\C/C=C\CCCCCCCC(=O)Oc1ccc(/C=C/c2cc(OC)c(OC)c(OC)c2)cc1OC	> 100000	> 100000	> 100000	> 100000
CCCCCCCC/C=C\CCCCCCCC(=O)Oc1ccc(/C=C/c2cc(OC)c(OC)c(OC)c2)cc1OC	> 100000	> 100000	> 100000	> 100000
CC/C=C\C/C=C\C/C=C\CCCCCCCC(=O)Oc1cc(/C=C/c2cc(OC)c(OC)c(OC)c2)ccc1OC	> 10000	2400	> 10000	2400
CCCCCCCCCCCCCCCCCC(=O)Oc1cc(/C=C/c2cc(OC)c(OC)c(OC)c2)ccc1OC	> 10000	> 10000	> 10000	2900
CC/C=C\C/C=C\C/C=C\CCCCCCCC(=O)Oc1ccc(/C=C/c2cc(OC)c(OC)c(OC)c2)cc1OC	> 100000	> 100000	> 100000	> 100000
CCCCCCCCCCCCCCCCCC(=O)Oc1ccc(/C=C\c2cc(OC)c(OC)c(OC)c2)cc1OC	> 10000	3100	7700	3900
CCCCCCCCCCCCCCCCCC(=O)Oc1ccc(/C=C/c2cc(OC)c(OC)c(OC)c2)cc1OC	> 100000	> 100000	> 100000	> 100000
COc1cc2c(c(OC)c1OC)-c1ccc(OC)c(=O)cc1[C@@H](NC(C)=O)CC2 [COLCHICINE]	60	20	60	20
COc1ccc(/C=C\c2cc(OC)c(OC)c(OC)c2)cc1O [COMBRETASTATIN A4]	10	10	90	10
COc1ccc(/C=C/c2cc(OC)c(OC)c(OC)c2)cc1O [E-COMBRETASTATIN A-4]	250	100	110	200
